Dynein transport: dynein cargo transport inhibition | 3617.4 mouse cells, GR-EGFP nuclear translocation imaging; test concentration mostly 20 µM; stimulated with dexamethasone, 1 µM; active compounds read low | z-score, hits read low | 220,000 tested, 0.47% active;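 active = plate z-score of nuclear minus cytoplasmic receptor signal below a set negative limit, without overly bright fluorescence or cell loss, cut at about -3.5 in these data, passing the limit was not always enough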;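 also: z-score of nuclear minus cytoplasmic ring GR-EGFP intensity difference per well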
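Medium: Induction medium lacking tetracycline, stripped serum | Probe or stimulus: 1.0 µM final dexamethasone stimulus | Schedule: 48 h induction, then 1 h compound, then 30 min agonist, 37 °C | Signal: Automated 10x imaging of fixed Hoechst-stained cells | Evaluation: Per-cell GR-EGFP intensity, nucleus versus surrounding cytoplasmic ring, well-averaged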
XBP1 UPR activ: adaptive UPR (XBP1) activation; activation, % at 20 µM; 330,000 tested, 0.33% active; CHO-XBP1 luciferase reporter, IRE1-XBP1 UPR activation, luminescence; percent of tunicamycin response, DMSO as zero;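 active = versus positive control, 20 µM dose yields 30% or more activation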
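Material: IRE1-XBP1 luciferase reporter CHO line / Quantity: one thousand reporter cells per well / Buffer or medium: F12 with 10% serum / Compound: 20 µM single concentration, DMSO 1% / Times: 6 h treatment, 37 °C / Detection: Steady-Glo luciferase glow luminescence, 10 min after reagent addition / Benchmarks: tunicamycin high, DMSO low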
CHOP UPR activ: activators of apoptotic arm of unfolded protein response (CHOP). CHO-CHOP luciferase reporter, UPR activation, luminescence; percent of tunicamycin response over DMSO baseline. activation, % at 10 µM. 330,000 tested, 0.34% active. AID 449763;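 active = at 10 µM dose, activation of 40% or more, normalized to positive control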
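Assay system: CHO cells with stable CHOP pathway luciferase reporter; Buffer or medium: F12 plus 10% serum; Times: 16-18 h cell attachment, then 6 h compound exposure, 37 °C; Signal: luciferase luminescence; Read-out basis: percent activation relative to tunicamycin control; Control set: tunicamycin high control, DMSO low control.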
T cruzi repl: blocks replication of Trypanosoma cruzi; T. cruzi beta-gal in NIH3T3, luminescence, 90 h; 300,000 tested, 1.4% active; inhibition, % (no concentration beside the values);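 active = mean inhibition across valid replicates above about 55%, limit read from the data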;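 also: signal also drops with host cell toxicity which is not excluded here; higher percent means less beta-gal luminescence so fewer parasites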
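System: mouse NIH/3T3 fibroblasts infected with β-gal-expressing T. cruzi Tulahuen C4 / Input: NIH/3T3 cells, 5,000 per well / Buffer or medium: Low-serum DMEM with 2% FBS / Probe or stimulus: 5000 reporter trypomastigotes per well / Schedule: ≥90 h infection period, 3 h prior cell attachment / Measured by: GalScreen luminescence, 60 min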
L major viab: Leishmania major promastigote growth inhibition | inhibition, % at 10 µM | Leishmania major promastigotes, resazurin fluorescence viability | AID 1063 | 200,000 tested, 9% active; in the data active = inhibition above about 50%;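 also: promastigotes grown with compound for 44 hours at 28 °C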
CHOP inh: CHOP inhibition in unfolded protein response; AID 2732; 220,000 tested, 3.8% active; CHO-K1 CHOP-promoter luciferase, tunicamycin-induced, 15-18 h; inhibition, % at 10 µM;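 active = compounds that reduced the stress-induced luciferase reporter signal by more than about 70% of percent inhibition, limit read from the data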
Of the large screens only hits and unclear results are named; the others gave an inactive call. Only a selection was taken, and hits are over-represented in it overall.

CC(C)C[C@H](NC(=O)OC(C)(C)C)C(=O)N[C@@H](CO)[C@H](O)[C@@H]1C[C@@H]1C(=O)NC1CC1	none (no result: Dynein transport, L major viab, CHOP inh)
C=CCOC(=O)C1=C(C)NC(=S)C(C#N)(CC=C)C1c1ccccc1Cl (stereo not drawn)	none (no result: L major viab)
c1ccc2c(c1)CCN(c1ncnc3c1[nH]c1ccccc13)C2	CHOP inh 71 (no result: Dynein transport, L major viab)
O=C(Cc1ccc(F)cc1)N[C@@H]1c2ccccc2CC[C@H]1OCc1ccccc1	none (no result: Dynein transport, T cruzi repl, L major viab, CHOP inh)
c1ccc(-c2nn3c(C4CCCCC4)nnc3s2)cc1	CHOP inh 77.9
CN1CCC(N(C)S(=O)(=O)c2ccc(C(C)(C)C)cc2)CC1	T cruzi repl 65 (no result: Dynein transport, L major viab, CHOP inh)
COc1ccc(NC(=O)COC(=O)CCc2ccccc2)c(OC)c1	none (no result: Dynein transport, L major viab, CHOP inh)
O=C(Nc1ccc(Br)cc1)c1ccc(F)c(S(=O)(=O)NCc2cccs2)c1	CHOP inh 93
CC1CC1C(=O)Nc1nc(-c2cccs2)c(-c2cccs2)s1 (stereo not drawn)	L major viab 62
Nc1ncnc(Nc2ccccc2Cl)n1	none (no result: L major viab)
O=C(c1ccncc1)c1ccc(N2CCN(C3CC(=O)N(Cc4ccccc4)C3=O)CC2)cc1 (stereo not drawn)	L major viab 97.7
CS(=O)(=O)c1nc(-c2ccccc2)c(-c2ccccc2)[nH]1	none
O=C(O)Cc1cn(-c2ccccc2)nc1-c1ccccc1	none
O=C(Nc1cc(Cl)ccc1N1CCOCC1)c1ccco1	none (no result: Dynein transport, L major viab, CHOP inh)
O=C(O)CCC(=O)c1ccc2c(c1)OCCO2	none
Brc1ccc(N=Nc2ccc3ccccc3n2)cc1	CHOP inh 90.8 (no result: L major viab)
COc1ccc(C2NCCc3c2[nH]c2ccccc32)cc1CN1CCc2cc(OC)c(OC)cc2C1C (stereo not drawn)	T cruzi repl 61 (no result: XBP1 UPR activ, CHOP UPR activ, L major viab)
CC(OC(=O)C1CSC2(C)CCC(=O)N12)C(=O)Nc1ccc(F)cc1 (stereo not drawn)	none (no result: Dynein transport, T cruzi repl, L major viab, CHOP inh)
COc1ccc(CNC(=O)c2cc3cccc(O)c3oc2=N)cc1	none (no result: Dynein transport, L major viab, CHOP inh)
Cc1ccc(C(=O)/C=C/c2ccc(Br)cc2)o1	L major viab 78.9
O=C(Nc1ccccc1N1CCN(c2ccccc2)CC1)C12CC3CC(CC(C3)C1)C2	L major viab 98
Cc1ccc(SCC(=O)Nc2cccc(-c3nnc(-c4ccco4)o3)c2)cc1	CHOP inh 71
CCCCN(C(=O)c1cc(S(=O)(=O)N2CCCCCC2)ccc1OC)c1ccccc1	none (no result: Dynein transport, L major viab, CHOP inh)
O=C(CCn1nc(-c2ccc(Cl)cc2)c2ccccc2c1=O)Nc1cccnc1	L major viab 62
COc1ccccc1Nc1cc(C)nc(Nc2ccccc2OC)n1	none (no result: Dynein transport, T cruzi repl, L major viab, CHOP inh)
Cc1cc2oc3c(c(=O)c2cc1C)C(c1cccc(Br)c1)N(Cc1ccco1)C3=O (stereo not drawn)	none
O=C(NCCn1cc(SCc2ccc(F)cc2)c2ccccc21)c1ccccc1F	L major viab 95
CCCCC[C@@H]1C=C(C(=O)O)[C@H](c2ccc3c(c2)OCO3)N1S(=O)(=O)c1ccc(C)cc1	none (no result: Dynein transport, T cruzi repl, L major viab, CHOP inh)
Cc1occc1-c1nnc(SCC(=O)NC2CCC(C)CC2)o1 (stereo not drawn)	none (no result: Dynein transport, T cruzi repl, L major viab, CHOP inh)
O=C(Nc1ccncc1)Nc1ccc(Cl)cc1Cl	T cruzi repl 55 (no result: Dynein transport, L major viab, CHOP inh)
COc1ccc(NC(C)=[N+](C)CCNS(=O)(=O)c2ccc(Cl)cc2)cc1Cl	T cruzi repl 58 (no result: Dynein transport, L major viab, CHOP inh)
O=C(Nc1nc2ccccc2n1CCOc1ccccc1)c1ccco1	L major viab 62
Brc1ccccc1OCCCCCN1CCCC1	T cruzi repl 57, L major viab 98
Cc1cccc(Cn2c(O)c(N=NC(=S)Nc3ccccc3F)c3ccccc32)c1	T cruzi repl 60.2, L major viab 96.7
CCCCNc1ccccc1C(=O)OCC(=O)Nc1ccc(S(N)(=O)=O)cc1	L major viab 78
COc1ccc(OC)c(-n2c(SCC(=O)NCc3ccco3)nnc2-c2c[nH]c3ccccc23)c1	L major viab 96
Cc1cccc(-n2c(SCc3ccc([N+](=O)[O-])cc3)nnc2-c2c[nH]c3ccccc23)c1	T cruzi repl 66

Screening data from PubChem.
